Laboratory results from the EternaBench riboswitch data.

Test system: MS2 coat protein
Assay: apparent Kd, MS2 coat protein; higher = weaker binding; RNA-MaP array; FMN 200 µM where present
Summary of the method: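 The titrant was SNAP-549-labelled MS2 coat protein, run from 0.7 or 1.5 nM in doubling steps to 3 µM. It was applied to designs transcribed by stalled E. coli RNA polymerase on Illumina sequencing-chip clusters, without ligand first and then with constant ligand, in 100 mM Tris-HCl pH 7.5, 80 mM KCl, 4 mM MgCl2, BSA, DTT, yeast tRNA and Tween-20. The apparent Kd is the median of filtered per-cluster binding-curve fits, with green signal normalised to red-channel RNA signal and control-cluster median Fmax.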

[1] = designed as: OFF switch for flavin mononucleotide, no ligand
[2] = ligand present: flavin mononucleotide, designed as: OFF switch for flavin mononucleotide
[3] = designed as: ON switch for flavin mononucleotide, no ligand
[4] = ligand present: flavin mononucleotide, designed as: ON switch for flavin mononucleotide

## GAGUGACAUGAGGAUCACCCAUGUGAGGAUAUCGGACGGACCAAAUUAACAACAAACGCGAGAAGGCACAUCGG
[1]
  apparent Kd: 76.4 nM
[2]
  apparent Kd: 79.5 nM

## GAGUGGUAAAGAGGAUAUGCAUUGUUAUUAAAUGCAGAAGGUUUUAACAUGAGGAUCACCCAUGUAGGACUAUUCCUGUGUUUC
[3]
  apparent Kd: 14.8 nM
[4]
  apparent Kd: 12.2 nM

## GAGUUGAAGUUAGGAUAUUGGAUAGGGACGGAAUAAGAAGGAGCAAGACAUGAGGAUCACCCAUGUGUAGAAGAAGAGAUCCUC
[1]
  apparent Kd: 352 nM
[2]
  apparent Kd: 227 nM

## GAUAAACAUGAGGAUCACCCAUGUGUGAAUAUGGGAGGAUAUACGUGGACCGUAGUCCGCGUAGAAGGCCUAAUUG
[3]
  apparent Kd: 225 nM
[4]
  apparent Kd: 40.4 nM

## GAUACACAUGAGGAUCACCCAUGUGAGGAUAUGCGUACGUUGUCCGUAGGCGACGUGCGCAGAAGGCGCUUGGU
[1]
  apparent Kd: 72.2 nM
[2]
  apparent Kd: 75 nM

## GAUAGGACAGAGAAGGACGUAGCUAGAGAUACUAGCAUAAAGUCUUCAACAUGAGGAUCACCCAUGUAGGAUAUCUGUCCUAUC
[1]
  apparent Kd: 6.43 nM
[2]
  apparent Kd: 6.64 nM

## GAUCAACAUGAGGAUCACCCAUGUGAGGAUAUGGACUUGCCCACUUAACCAUUAGAGUCUAGAAGGCGCAUCUA
[1]
  apparent Kd: 27 nM
[2]
  apparent Kd: 29.9 nM

## GAUCCUCGCGGAGGAUAUAUAAGUGGAUCACCCAUAGAAGGCCGAACAUGAGGAUCACCCAUGUGGAACAGGAUCACCGUUGUU
[3]
  apparent Kd: 79 nM
[4]
  apparent Kd: 77 nM

## GAUGAGGUAGGAUAUACGAUAAUAUAGGGUAGAUAUAUAACACAUGAGGAUCACCCAUGUAGAAGGACCAGUAG
[1]
  apparent Kd: 33.5 nM
[2]
  apparent Kd: 73.4 nM

## GAUGAUCGGUGAGGAUAUUUUAUAACGUUUUUGAAAGAAGGCACUGACAUGAGGAUCACCCAUGUGAGUCCUCAUCUUGAAAUA
[1]
  apparent Kd: 18 nM
[2]
  apparent Kd: 35.6 nM

## GAUGUAUUCGUAGGAUAUCCGUCGCCACCGUGUGGAGAAGGACGAACAUGAGGAUCACCCAUGUAUCAUGGUGUAGACGCUUUC
[1]
  apparent Kd: 63.6 nM
[2]
  apparent Kd: 70.9 nM

## GAUUAACAUGAGGAUCACCCAUGUGAGGAUAUGAACUUGCCCACUUACCCUUUAGAGUUUAGAAGGCGCAUUUC
[1]
  apparent Kd: 18.9 nM
[2]
  apparent Kd: 19 nM

## GAUUAACAUGAGGAUCACCCAUGUGAGGAUAUGGAAUGGCACAUUGUUUGAUUCCCGUCUAGAAGGCACAUCUU
[1]
  apparent Kd: 44.5 nM
[2]
  apparent Kd: 41.6 nM

## GAUUAACAUGAGGAUCACCCAUGUGAGGAUAUGGACUGGCUCACUUUUCGAUUCCCGUCUAGAAGGCGCAUCUU
[1]
  apparent Kd: 39.3 nM
[2]
  apparent Kd: 55.6 nM

## GAUUCACAUGAGGAUCACCCAUGUGAGGAUAUCUAGGUGCGGAGGCUAAGACCUCCAGAGAGAAGGCACAUGGC
[1]
  apparent Kd: 24.2 nM
[2]
  apparent Kd: 36.8 nM

## GAUUGAACCCAGAAGGCAUGAUCCACAUGAGGAUCACCCAUGUCGGUGAUGAGGAUAUGGCAUCGUCGCGCAGGGCACUAAUGA
[3]
  apparent Kd: 590 nM
[4]
  apparent Kd: 119 nM

## GAUUUCGCAUGAGGAUAUGCUCGCAUUUCAAGAGCAGAAGGUAUGUCUUUAGACAUGAGGAUCACCCAUGUAGUUAAGAUUGAA
[3]
  apparent Kd: 24.3 nM
[4]
  apparent Kd: 14.7 nM

## GAUUUUUCUGAGGAUAUUGCAUCACCCGAUCUAUAAGAAGGCAGAACAUGAGGAUCACCCAUGUGGGUUUCUAG
[1]
  apparent Kd: 22.1 nM
[2]
  apparent Kd: 45.6 nM

## GCAAAGCCUGACAUGAGGAUCACCCAUGUUAGAUUGUUAUGUCAGGAUAUUGUCUAGACACUAGACAAGAAGGGAUGCUUUGCU
[3]
  apparent Kd: 366 nM
[4]
  apparent Kd: 34.2 nM

## GCAAAGCCUGACAUGAGGAUCACCCAUGUUAGAUUGUUAUGUCAGGAUAUUGUCUAGCAACUAGACAAGAAGGGAUGCUUUGCC
[3]
  apparent Kd: 603 nM
[4]
  apparent Kd: 50.9 nM

## GCACAUGAUACAGGAUAUGUUUUGGAUUUUAUAUGCAGUUAUAAUUUUUUGACAGAAGGGUAUACAUGAGGAUCACCCAUGUGC
[1]
  apparent Kd: 161 nM
[2]
  apparent Kd: 75 nM

## GCACAUGGCAUAGGAUAUAGAACUUUACUUUAUAUAGGUAGUUACACUUAACUAGAAGGAUGUUACAUGAGGAUCACCCAUGUU
[3]
  apparent Kd: 25.4 nM
[4]
  apparent Kd: 20 nM

## GCACGACAUGUAGGAUAUCGAGCGCCGGGCGCUCGAGAAGGACAUGAGGAUCACCCAUGUAUUCUGAGUGACCGAGGUCGUGCA
[1]
  apparent Kd: 53.9 nM
[2]
  apparent Kd: 557 nM

## GCACGAGACUAAGGAUAUGGAGUGUCAACAUAAAACAUGAGGAUCACCCAUGUAAAGAGUACGAUUCAGAAGGUAGAGACGUGC
[3]
  apparent Kd: 41 nM
[4]
  apparent Kd: 23.6 nM

## GCACGAGACUAAGGAUAUGGUGUACCUACAUGUAACAUGAGGAUCACCCAUGUGGUAAGUAUGAUUCAGAAGGUAGAGACGUGC
[3]
  apparent Kd: 33.2 nM
[4]
  apparent Kd: 20 nM

## GCACGGCAUGUAGGAUAUCGAGCUCAAAGAGCUCGAGAAGGACAUGAGGAUCACCCAUGUGCUCACAGACAGUGAGCGCUGUGC
[1]
  apparent Kd: 25.1 nM
[2]
  apparent Kd: 91.5 nM

## GCACGGCAUGUAGGAUAUCGAGCUCCGGGAGCUCGAGAAGGACAUGAGGAUCACCCAUGUGCUCACAGUGAGUGAGUGCUGUGC
[1]
  apparent Kd: 19.7 nM
[2]
  apparent Kd: 38.8 nM

## GCACGGUAAGUGAGGAUAUACCUCUGGAUACAGAGGUAGAAGGCACAUGAGGAUCACCCAUGUCCUAGCCGUGC
[1]
  apparent Kd: 36.7 nM
[2]
  apparent Kd: 271 nM

## GCACGGUAAGUGAGGAUAUACCUCUGGAUACAGAGGUAGAAGGCACAUGAGGAUCACCCAUGUUCCAGCCGUGC
[1]
  apparent Kd: 17.9 nM
[2]
  apparent Kd: 74.8 nM

## GCACUCAAGUUAGGAUAUGGAUCGGAAAACGAUCCAGAAGGAAUAUGGGAACAUGAGGAUCACCCAUGUUCCACAAACGAGUGC
[3]
  apparent Kd: 40.9 nM
[4]
  apparent Kd: 22.1 nM

## GCACUGCAGCGGCGCACGAGACAUGAGGAUCACCCAUGUGACAGAAGGGACUUGUUAAAGGUAGGUCAGGAUAUGUCUUAAAAG
[3]
  apparent Kd: 219 nM
[4]
  apparent Kd: 65.8 nM

## GCACUGGAUGUAGGAUAUCAGGACGAUAAGUCCUGAGAAGGACAUGAGGAUCACCCAUGUAAAACUCACCAGUGCUAUAAUAUA
[1]
  apparent Kd: 12.8 nM
[2]
  apparent Kd: 17.7 nM

## GCACUGGAUGUAGGAUAUCAGGACGAUAAGUCCUGAGAAGGACAUGAGGAUCACCCAUGUGAUUAUACCAGUGCAAAUAAUAUA
[1]
  apparent Kd: 30.7 nM
[2]
  apparent Kd: 274 nM

## GCAGCAAUUUAAAACAUGAGGAUCACCCAUGUCGAGUGUUAUGAGGAUAUGCAUCGGAUGAAGAUGCAGAAGGCAUUGUGCUGC
[3]
  apparent Kd: 6.32 nM
[4]
  apparent Kd: 6.72 nM

## GCAGCACUCAUUAACAUGAGGAUCACCCAUGUCAAAAGACAUGAGGAUAUGCAUCUGAAGAAGAUGCAGAAGGCAUUGUGCUGC
[3]
  apparent Kd: 555 nM
[4]
  apparent Kd: 25.6 nM

## GCAGCGUAUGUAGGAUAUCGGUCAGUUUCUGACCGAGAAGGACAUGAGGAUCACCCAUGUAAAUUACCGACUUUGUCGGGCUGC
[1]
  apparent Kd: 6.67 nM
[2]
  apparent Kd: 8.62 nM

## GCAGCUAUUAUUAUACAUGAGGAUCACCCAUGUUACAUGUGUAAGGAUAUUGAUGUUUAUAUAAUCAAGAAGGUACGAUGCUGC
[3]
  apparent Kd: 12.6 nM
[4]
  apparent Kd: 8.59 nM

## GCAGGUAUACGAGGAUAUGGGUGGUACGGACAUGAGGAUCACCCAUGUCUCCCAGAAGGCGUAGCCUAACAUUAAGAGCAGGAG
[3]
  apparent Kd: 122 nM
[4]
  apparent Kd: 22.5 nM

## GCAUAGGACAGAGGAUAUACGUGCUAGAGAUACUAGCAAAAUUUCCUCACAUGAGGAUCACCCAUGUAGAAGGCUGUCCUAUCG
[1]
  apparent Kd: 17.6 nM
[2]
  apparent Kd: 422 nM

## GCAUCCAUAGUGAGGAUAUACCUCUGGAUACAUAGGUAGAAGGCACAUGAGGAUCACCCAUGUUCUUAGGAUGC
[1]
  apparent Kd: 28.7 nM
[2]
  apparent Kd: 35.4 nM

## GCAUCGUCGACUGAUAAUGAGCCUAGAAGGCGGACAUGAGGAUCACCCAUGUCUGAUCCUCGGCCCGAGGAUAUAGGUUAAUGA
[1]
  apparent Kd: 12.1 nM
[2]
  apparent Kd: 8.65 nM

## GCAUGCAAGUAGAAGGACAGAUAUUUUGAUACUGUAGGAUAUGCAGAAUCAUAUCCACAUGAUAACAUGAGGAUCACCCAUGUA
[1]
  apparent Kd: 11.6 nM
[2]
  apparent Kd: 10 nM

## GCAUGGGCCGUCAGGAUAUAGGCGCCGUGAAGGUAUUAGAAGGGACAUGAGGAUCACCCAUGUAUGAGAAAAGA
[1]
  apparent Kd: 36.7 nM
[2]
  apparent Kd: 42.7 nM

## GCAUGGUAUGAGAAGGCAUAAUUUAUCUAACAACAUGAUUACAUGAGGAUCACCCAUGUUUCCAAUGAGGAUAUCAUACCGUGC
[1]
  apparent Kd: 7.83 nM
[2]
  apparent Kd: 7.12 nM

## GCAUGUUAUGUCAGGAUAUACCUAUGGAUACAUAGGUAGAAGGGACAUGAGGAUCACCCAUGUCCUAACCAUGC
[1]
  apparent Kd: 11.8 nM
[2]
  apparent Kd: 15.1 nM

## GCCAAGCAAAAUAAAAUAAAUAAAACAUGAGGAUCACCCAUGUAGGAUAUGCUACACAAAGUGUAGCAGAAGGACAAGCUUGGC
[1]
  apparent Kd: 14.6 nM
[2]
  apparent Kd: 19 nM

## GCCACGUCAGGAUAUCUGAUGUCUAACUUCGGUUAGACAUCAGAGAAGGGACAUGAGGAUCACCCAUGUGGCAA
[1]
  apparent Kd: 264 nM
[2]
  apparent Kd: 177 nM

## GCCAGAGAAGGAUAUACGAGGAUCGAGUGGUCACACCUACAACAUGAGGAUCACCCAUGUAGAAGGUUUCGGCU
[1]
  apparent Kd: 13.9 nM
[2]
  apparent Kd: 16.3 nM

## GCCAGGAUGUGAGGAUAUGCUGAGGAUAACUCAGCAGAAGGCACAUGAGGAUCACCCAUGUACACUUAUCAUAAAUACCCUGGC
[1]
  apparent Kd: 11.9 nM
[2]
  apparent Kd: 16.3 nM

## GCCAUCACAUGAGGAUAUGCUCCCGUUUCGGGAGCAGAAGGCAUGUCAUCAGACAUGAGGAUCACCCAUGUAGUUAAGAUGGCA
[3]
  apparent Kd: 361 nM
[4]
  apparent Kd: 15.1 nM

## GCCAUCACAUGAGGAUAUGCUCGGGUUUCCCGAGCAGAAGGCAUGUCAUAAGACAUGAGGAUCACCCAUGUAGGUAAGAUGGCA
[3]
  apparent Kd: 292 nM
[4]
  apparent Kd: 13.6 nM

## GCCAUCGCAUGAGGAUAUGCUCCCGUUUCGGGAGCAGAAGGCAUGUCAUAAGACAUGAGGAUCACCCAUGUGGUAAAGAUGGCA
[3]
  apparent Kd: 237 nM
[4]
  apparent Kd: 10.3 nM

## GCCAUCGCAUGAGGAUAUGCUCCGGUUUCCGGAGCAGAAGGCAUGUCACAAGACAUGAGGAUCACCCAUGUAGUUAAGAUGGCA
[3]
  apparent Kd: 185 nM
[4]
  apparent Kd: 8.88 nM

## GCCAUCGCAUGAGGAUAUGCUCCGGUUUCCGGAGCAGAAGGUAUGUCAUAAGACAUGAGGAUCACCCAUGUAGGUAAGAUGGCA
[3]
  apparent Kd: 221 nM
[4]
  apparent Kd: 31.3 nM

## GCCAUCGCAUGAGGAUAUGCUCGGGUUUCCCGAGCAGAAGGCAUGCCAUAAGACAUGAGGAUCACCCAUGUAGUUAAGAUGGCA
[3]
  apparent Kd: 5.36 nM
[4]
  apparent Kd: 5.4 nM
